EBNA-1 inh = blocks EBNA-1 binding to DNA | hit rate 0.34% among 300,000 | EBNA-1 DNA binding, fluorescence polarization | inhibition, % at 14.8 µM; in the data active = inhibition above about 28%
ALR inh = human ALR oxidase inhibition via reduced H2O2 | P55789 | purified ALR, DTT oxidation, H2O2 HRP-luminol luminescence | inhibition, % (concentration not given with the values) | hit rate 3.8% among 290,000;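 active = mean replicate inhibition above about 79%, with every replicate also reaching it, limit read from the data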
Target sequence (P55789 whole entry, looked up): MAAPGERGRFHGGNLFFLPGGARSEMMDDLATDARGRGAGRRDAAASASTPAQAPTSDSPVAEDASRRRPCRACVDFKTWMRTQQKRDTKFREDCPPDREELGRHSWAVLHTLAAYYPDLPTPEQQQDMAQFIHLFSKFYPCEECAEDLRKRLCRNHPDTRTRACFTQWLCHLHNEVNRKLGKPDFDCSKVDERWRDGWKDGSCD
PfM18AAP inh-1 = PfM18AAP enzyme inhibition. recombinant PfM18AAP, H-Glu-NHMec fluorogenic cleavage. inhibition, % at 7.35 µM. hit rate 1.2% among 290,000;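 active = inhibition above the campaign mean inhibition over all tested compounds plus 3 SD, cut at about 28% in these data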;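 also: 0% = plate median of test compound wells and 100% = 2 mM ZnCl2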
NS3 helicase inh = blocks Hepatitis C virus NS3 helicase unwinding. NS3 helicase DNA unwinding, Cy5 molecular beacon fluorescence. inhibition, % at 10.9 µM. hit rate 0.56% among 290,000. AID 1800;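 active = inhibition above the mean of all tested compounds plus 3 SD, set per campaign, cut at about 35% in these data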;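 also: 0% = DMSO wells and 100% = thioflavine S control wells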
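Test system: hepatitis C virus NS3 helicase domain fragment enzyme. Also added: annealed dual-labelled DNA beacon duplex, ATP-started. Timing: 60 min unwinding reaction at 25 °C after ATP addition. Technique: Cy5 fluorescence. Measure: % inhibition of unwinding.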
core dimer inh = HCV core protein dimerization inhibition | TR-FRET GST/Flag-core106 dimerization, 1536-well | inhibition, % at 5 µM | hit rate 0.33% among 300,000;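 active = inhibition above the mean of all tested compounds plus 3 SD, set per screening campaign, cut at about 45% in these data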
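System: GST-tagged and Flag-tagged HCV core protein residues 1-106 / Input: core106 proteins, GST 13.5 nM and Flag 17 nM / Buffer or medium: KF-containing HEPES buffer, pH 7.45, DTT, CHAPS, BSA / Probe or stimulus: Eu-anti-GST and XL665-anti-Flag labelled anti-tag antibodies / Schedule: 4 h, 22.5 °C incubation / Technique: TR-FRET 671 and 617 nm emission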
ZTA counter = ZTA (EBV) inhibition in EBNA-1 counter-screen; ZTA-DNA binding, fluorescence polarization; inhibition, % at 11 µM; hit rate 0.15% among 320,000; in the data active = inhibition above about 33%
Target sequence (P03206 whole entry, looked up): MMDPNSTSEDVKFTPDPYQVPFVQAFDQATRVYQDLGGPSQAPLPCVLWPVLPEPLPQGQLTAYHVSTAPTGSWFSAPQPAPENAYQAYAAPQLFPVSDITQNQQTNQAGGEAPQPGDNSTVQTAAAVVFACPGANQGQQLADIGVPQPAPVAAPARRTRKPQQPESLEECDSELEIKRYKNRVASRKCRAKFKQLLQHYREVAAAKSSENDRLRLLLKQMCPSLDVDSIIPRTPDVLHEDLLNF
PfM18AAP inh-2 = confirmation of Plasmodium falciparum M18 aspartyl aminopeptidase inhibitors | recombinant PfM18AAP, H-Glu-NHMec fluorogenic cleavage | shares compounds with PfM18AAP inh-1 | inhibition, % at 7.35 µM | hit rate 28% among 2,400;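 active = mean inhibition over replicate wells above the hit cutoff set for the earlier primary screen, cut at about 29% in these data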;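 also: 0% = median of test compound wells and 100% = 2 mM ZnCl2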
CTSL1 confirm = counter-screen for PFM18AAP inhibitors: confirmation of human cathepsin L inhibitors; shares compounds with PfM18AAP inh-1; purified cathepsin L1, Z-Leu-Arg-MCA fluorescence; inhibition, % at 5.96 µM; 2,400 tested, under 10 active;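 active = average inhibition across replicates above the hit cutoff set in the earlier primary screen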;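 also: 0% = median of test compound wells and 100% = Z-Phe-Ala-diazomethylketone 1 µM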
Starred values were filed as active, the others as inactive; ? = inconclusive; . = not tested or not shown; + = active, no number. A selection: hits, their analogues and other compounds. The true share with any hit is near 5.2%.

SMILES	EBNA-1 inh	ALR inh	PfM18AAP inh-1	NS3 helicase inh	core dimer inh	ZTA counter	PfM18AAP inh-2	CTSL1 confirm
COCCCNC(=S)NNC(=O)c1cc(Cl)c(O)c(Cl)c1	-3.5	16.4	47.0*	9.3	-1.5	-4.3	19.1	4.4
CCOC(=O)c1ccc(S(=O)(=O)NNS(=O)(=O)c2ccc(C)cc2)cc1	4.1	15.4	5.3	-7.8	2.6	-6.1	.	.
CC1Sc2ccc(C(=O)Nc3ncccc3O)cc2NC1=O (centres undefined)	-4.4	25.3	.	.	-9.2	-4.7	.	.
CC(=O)Nc1ccccc1NC(=O)c1cccc2ccccc12	9.8	.	-7.2	1.8	-3.2	-5.2	.	.
O=C(CSc1ncn[nH]1)N1CCCCC1	5.2	.	44.9*	6.8	-0.6	0.2	-11.4	4.9
Cc1cc(C(=O)Nn2cnnc2)ccc1[N+](=O)[O-]	-0.7	26.0	46.2*	1.7	-0.8	-1.1	51.1*	5.7
COc1ccc(N2C(=O)C(Cl)=C(N3CCOCC3)C2=O)cc1	-8.3	12.9	32.8*	17.4	-0.6	-3.1	-5.1	24.6*
Cc1cccc(CN2C(=O)CSc3ccc(C(=O)NC4CC4)cc32)c1	6.7	-5.8	-5.7	8.8	9.3	11.8	.	.
O=C(O)c1csc(N/N=C/c2ccc(Br)cc2)n1	.	.	33.2*	24.0	.	.	-41.6	1.1
O=C(NCc1ccccc1Cl)c1nnc(CS(=O)(=O)c2ccccc2)o1	2.1	-0.2	1.5	9.6	-3.4	-4.7	.	.
CN(C)c1ccc(N=Cc2cccn2C)cc1	+	.	57.6*	35.5	-62.7	+	-23.8	-4.3
COc1ccc(OC)c(NC(=O)NC2(C(F)(F)F)Oc3ccccc3O2)c1	2.3	-8.0	62.7*	-5.4	1.9	-5.7	-7.4	2.2
CC/C(=C/c1sc2ccccc2[n+]1CC)SC	2.2	13.0	45.8*	0.5	3.2	-5.0	-32.4	4.7
O=C(/C=C/c1ccccc1F)c1cccc([N+](=O)[O-])c1	11.0	9.0	33.9*	-15.3	-2.2	-34.9	3.6	4.9
Cc1ccc2nc(NC(=O)C3CCN(S(=O)(=O)c4cccc5nsnc45)CC3)sc2c1	4.9	-11.5	-4.1	21.1	11.0	7.9	.	.
Oc1ccc(-c2csc(Nc3ccccn3)n2)c(O)c1	-7.1	92.9*	34.0*	-15.0	-4.5	4.9	13.3	-0.7
Cc1cc(C)c(-n2c(SCCS(=O)(=O)c3ccc(F)cc3)n[nH]c2=O)c(C)c1	5.2	1.6	40.8*	-1.1	-1.6	3.9	-40.2	1.3
CC(=O)n1c(-c2ccccc2)c(-c2ccccc2)n(C)c1=O	5.1	?	.	.	-1.0	-5.9	.	.
CC(C(=O)Nc1ccc([N+](=O)[O-])cc1Cl)N1CCN(S(=O)(=O)c2cccs2)CC1 (centres undefined)	.	20.0	.	.	.	6.3	.	.
Oc1ccc(Cl)cc1Nc1nc(NCC2CCCO2)c2ccccc2n1 (centres undefined)	4.2	9.9	.	.	-13.9	9.7	.	.
COc1cccc(NC(=O)CN(C)C(=O)c2ccc3c(c2)C(=O)N(CCC(C)C)C3=O)c1	.	.	.	.	.	9.8	.	.
Oc1ccc(O)c(/C(=N/Nc2ccccc2)c2ccccc2)c1	-4.1	.	44.7*	30.1	-14.2	-15.3	-80.0	-1.0
CCOc1ccc(N(CC(=O)Nc2ccc(OC)cc2OC)S(=O)(=O)c2c(C)[nH]c(=O)[nH]c2=O)cc1	0.8	-35.3	0.6	10.5	7.4	-3.8	.	.
COc1cccc(C(=O)Nn2cnnc2)c1OC	9.4	-1.6	43.3*	2.5	-7.9	1.5	51.5*	-4.5
N#Cc1c(-c2ccccc2)cc(-c2ccccc2)nc1SCC(=O)NCC(=O)O	5.5	.	38.2*	-15.3	10.1	3.0	-10.6	2.7
SMILES	EBNA-1 inh	ALR inh	PfM18AAP inh-1	NS3 helicase inh	core dimer inh	ZTA counter	PfM18AAP inh-2	CTSL1 confirm
CCc1ccc(C(=O)C(C)OC(=O)c2nn(C)c(=O)c3ccccc23)cc1 (centres undefined)	-2.9	1.5	.	.	3.9	-6.1	.	.
Cc1cccc(NC(=S)NCCc2ccccc2)n1	-2.3	-7.6	37.8*	7.4	2.2	-9.8	9.6	1.3
Cc1ccc(S(=O)(=O)N2CC=C(c3ccc(F)cc3)CC2)cc1	0.9	-1.0	75.8*	2.8	5.3	-5.8	-52.9	-2.9
Cc1[nH]c2ccccc2c1/C=N/NC(=O)C1CC1(c1ccccc1)c1ccccc1 (centres undefined)	-1.1	-5.2	8.7	-23.3	-2.2	-9.8	.	.
CCOc1ccc(S(=O)(=O)N(CC(=O)NCc2ccncc2)c2ccc(C)cc2)cc1	5.5	-2.5	-3.2	-9.9	2.2	-5.5	.	.
O=C(CSc1ncn[nH]1)c1ccccc1	1.0	44.2	41.9*	-8.1	-0.6	18.5	53.4*	-4.0
Cc1ccc(C)c(NC(=S)NNc2ccc(F)cc2F)c1	5.3	?	46.0*	-13.6	7.3	-1.1	18.8	-4.5
O=C(c1ccc(Br)o1)N1CCN=C1SCc1cccc(F)c1	-7.8	57.7	4.6	5.5	0.2	-3.3	.	.
Cc1cc(C)cc(NC(=O)c2cccc(N3C(=O)C4C5C=CC(C5)C4C3=O)c2)c1 (centres undefined)	.	.	3.5	-5.0	.	.	.	.
Nc1ccccc1Nc1cc(-c2ccccc2)[nH]n1	.	.	39.3*	-19.6	.	.	-27.4	4.0
CCn1c(=O)cc(OCC(=O)NCCCN2CC(C)CC(C)C2)c2ccccc21 (centres undefined)	12.1	-3.9	-11.4	-0.5	4.7	6.8	.	.
NC(=O)N/N=C/c1ccccc1OCc1cccc2ccccc12	0.0	-10.6	7.7	9.1	-1.1	1.7	.	.
Oc1ccc(N2CCN(CC(O)c3ccccc3)CC2)cc1 (centres undefined)	-7.7	98.8*	51.5*	-16.2	0.7	-1.1	-21.8	0.2
O=C(/C=C1\SC(=O)NC1=O)Nc1ccc(C(=O)O)cc1	-4.7	.	36.4*	-1.6	1.1	3.8	-37.0	2.1
O=S(=O)(/N=C(\Sc1ccccc1)c1ccccc1)c1ccc(Cl)cc1	1.4	-1.5	0.6	8.8	4.7	0.0	.	.
CCOC(=O)c1c(-c2ccc(C)o2)csc1NC(=O)CSc1nnc(C)s1	-10.2	-24.0	-86.7	-8.9	4.8	-5.6	.	.
CC1(C)CC(=O)C=C(NNC(=O)c2ccc(N)cc2)C1	6.8	50.8	47.7*	10.3	3.1	9.8	18.7	2.6
COC(=O)[C@@]1(Cc2ccc(F)cc2)[C@H]2c3cc(C(=O)N4CCCC4)n(CCc4ccc(O)c(O)c4)c3C[C@H]2CN1C(=O)c1ccccc1	4.3	2.8	75.3*	-27.5	-1.0	2.0	49.4*	3.6
N#Cc1c(-c2ccccc2)[nH]c(=S)[nH]c1=O	3.5	56.5	33.5*	4.9	6.8	2.4	-21.5	-1.1
COCCCNC(=S)NNC(=S)NCCCOC	-16.1	11.1	32.3*	5.0	-1.9	-12.6	-14.6	-6.5
O=C(CCN1C(=O)S/C(=C/c2ccccc2)C1=O)Nc1ccc(O)c(C(=O)O)c1	-6.6	4.1	11.4	20.9	8.8	-1.1	.	.
O=C(CP(=O)(c1ccccc1)c1ccccc1)Nn1cnnc1	16.4	-5.6	34.5*	-3.2	-0.7	29.2	49.1*	5.2
N#Cc1c(Nc2ccccc2C(F)(F)F)s[nH]c1=O	0.8	12.6	36.0*	3.7	-0.9	-8.2	1.9	-6.2
